Measured values collected from several papers.
Lines come from different studies, so protocols differ.
Target: Acetylcholinesterase (ACHE, Homo sapiens, UniProt P22303)

C[C@H](C(=O)N[C@H]1COc2ccccc2[C@@H]1S(C)(=O)=O)c1ccc(F)cc1  inhibition (enzyme activity; inhibitor; 10 µM): 1%
CCN1C(=O)C=CC1=O  inhibition (enzyme activity; inhibitor; 30 µM): ~20%
O=C(Nc1cccnn1)N1CCN([C@@H]2CCOc3cc(C(F)(F)F)ccc32)CC1  inhibition (enzyme activity; inhibitor; 20 µM): -3%
Cc1ncc(C)n2nc(/C=C/c3nc(N4CCCC4)cc(N4CCOCC4)n3)nc12  inhibition (enzyme activity; inhibitor; 10 µM): 4%
Nc1ncc(-c2nc(N3CCOCC3)nc(N3CCOCC3)n2)c(C(F)F)n1  remaining activity (enzyme activity; inhibitor; 10 µM): 98%
C=CCn1c2cc(OC(=O)CCN3CCN(Cc4ccccc4)CC3)ccc2c2ccnc(C)c21  inhibition (enzyme activity; inhibitor; Ellman; 1 µM): 36.4%
O=C1CN(C(=O)CCn2ccnc2)CC(O)CN1CCc1ccccc1 (stereo not drawn)  inhibition (enzyme activity; inhibitor; Ellman; 10 µM): 21.6%
COc1ccc(S(=O)(=O)N2CCCCC2)cc1C  inhibition (ligand displacement; radioligand; 10 µM): < 30%
COCc1c(-c2cc3cc(C)cc(OC)c3s2)c2c(N)ncnn2c1CN1CCNC(=O)C1  inhibition (enzyme activity; inhibitor; 10 µM): -1%
COc1ccc2c(c1)[nH]c1c(C)nccc12  inhibition (enzyme activity; inhibitor; Ellman; 1 µM): 33.8%
CN(CCN1CCC(OC(=O)Nc2ccccc2-c2ccccc2)CC1)C(=O)c1ccc(CN2CCC(C(N)=O)CC2)cc1  inhibition (enzyme activity; inhibitor; 1 µM): 9%
c1ccc(C(NCCNC(c2ccccc2)c2ccccc2)c2ccccc2)cc1  inhibition (enzyme activity; inhibitor; 10 µM): 13%
O=C(O)c1ccccc1O  inhibition (enzyme activity; inhibitor; Ellman; 20 µM): 1.3%
CCOP(=O)(OCC)Oc1ccc([N+](=O)[O-])cc1  kinact/KI (enzyme activity; inhibitor): 1510 M⁻¹ s⁻¹
Clc1ccc2c(C3CCN(CCc4c[nH]c5ccccc45)CC3)c[nH]c2c1  inhibition (enzyme activity; inhibitor; 10 µM): 4%
